pIC50: −log10 of the molar value.
Key:
[1] = target: T1, DNA helicase/primase complex protein (Herpes simplex virus (type 1 / strain 17), UniProt P10236); experiment: (§1) Inhibition against Primase by coupled primase-DNA polymerase-I assay with the two subunit recombinant HSV-1 helicase primase; type: functional, Human alphaherpesvirus 1
T1 sequence (P10236 whole entry): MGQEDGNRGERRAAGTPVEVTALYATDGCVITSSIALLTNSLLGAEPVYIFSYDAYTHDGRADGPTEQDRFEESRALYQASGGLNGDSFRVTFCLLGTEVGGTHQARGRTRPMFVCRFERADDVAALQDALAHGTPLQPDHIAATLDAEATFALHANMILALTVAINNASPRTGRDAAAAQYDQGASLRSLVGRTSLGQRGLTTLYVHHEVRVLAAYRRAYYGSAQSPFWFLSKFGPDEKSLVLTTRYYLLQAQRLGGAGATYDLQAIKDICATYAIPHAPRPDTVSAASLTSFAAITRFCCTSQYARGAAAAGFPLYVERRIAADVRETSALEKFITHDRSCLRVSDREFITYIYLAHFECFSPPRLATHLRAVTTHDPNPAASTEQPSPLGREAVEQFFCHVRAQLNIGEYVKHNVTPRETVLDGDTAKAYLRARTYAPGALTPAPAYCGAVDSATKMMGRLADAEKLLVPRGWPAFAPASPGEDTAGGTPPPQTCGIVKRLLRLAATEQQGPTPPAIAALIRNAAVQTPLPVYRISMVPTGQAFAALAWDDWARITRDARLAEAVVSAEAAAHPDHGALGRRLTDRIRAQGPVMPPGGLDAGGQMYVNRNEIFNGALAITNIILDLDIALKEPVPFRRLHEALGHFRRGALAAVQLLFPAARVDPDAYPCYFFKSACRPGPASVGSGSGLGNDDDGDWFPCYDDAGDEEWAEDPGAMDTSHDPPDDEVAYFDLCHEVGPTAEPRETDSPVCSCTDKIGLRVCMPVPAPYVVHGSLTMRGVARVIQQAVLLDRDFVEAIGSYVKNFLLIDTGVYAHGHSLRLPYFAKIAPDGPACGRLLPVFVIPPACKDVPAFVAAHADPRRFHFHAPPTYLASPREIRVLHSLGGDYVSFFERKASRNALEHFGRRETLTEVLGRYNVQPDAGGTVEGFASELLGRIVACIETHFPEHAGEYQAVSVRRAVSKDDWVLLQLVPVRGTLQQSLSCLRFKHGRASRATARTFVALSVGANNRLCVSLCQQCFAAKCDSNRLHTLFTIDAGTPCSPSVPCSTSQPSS
Method in brief: (§2)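 Two-subunit baculovirus enzyme (1 unit) coupled to 1 unit E. coli Klenow. Buffer: 50 mM Tris·HCl pH 8.7, 3.5 mM MgCl2, 10% glycerol, 100 μg/mL BSA. Inhibitors in DMSO at 0.5% final, screened at 200 μg/mL. Run 60 min at 34 °C; EDTA quench; polymer isolated on G50 and counted. Duplicates.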

[2] = target: T2, DNA helicase/primase complex protein (Herpes simplex virus (type 1 / strain 17)) (UniProt P10236); experiment: Inhibition against DNA-Dependent ATPase activity of HSV-1 helicase-primase in HSV-1-infected CV-1 cells; type: cell-based; design: concentration or dose not given beside the values; conditions: concentration not given here
T2 sequence (whole entry): T1 sequence (P10236 whole entry)
Method in brief: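 Three-subunit helicase-primase purified from HSV1-infected CV-1 cells, 15 units. DNA-dependent NTPase run with 1 mM ATP and 2 μg activated DNA, compounds in 5% DMSO, 20 min at 34 °C. Orthophosphate read with acidic molybdate-malachite green at 650 nm. Done in duplicate, averaged over at least two independent experiments.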

[3] = target: T2, DNA helicase/primase complex protein (Herpes simplex virus (type 1 / strain 17)); experiment: (§3) Inhibition against the primase activity of HSV-1 helicase-primase at a concentration 200 micro/mL; type: functional; conditions: Human alphaherpesvirus 1
[4] = system: HeLa; experiment: Inhibition of [3H]thymidine incorporation into the DNA of uninfected HeLa cells; type: functional, cell-based; conditions: Homo sapiens
Method in brief: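 Uninfected HeLa cells (3 × 10^6/well) in DMEM/10% FCS grown 24 h, then given serial compound dilutions or DMSO in duplicate for a further 24 h at 37 °C. [3H]thymidine (1 μCi/mL) added for 3 h, followed by NaOH lysis, 5% TCA precipitation, filter collection and scintillation counting.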

[5] = system: HeLa; experiment: Inhibition of HSV-1 DNA synthesis in virus-infected HeLa cells; type: functional, cell-based; conditions: Homo sapiens
Method in brief: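 HeLa cells (2 × 10^4/well) grown 24 h at 37 °C, infected with HSV1 KOS, adsorbed 90 min. Serial compound dilutions in DMEM/2% FCS added to duplicate wells for 24 h.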

[6] = target: DNA replication helicase (Human herpesvirus 1, UniProt P10189); experiment: Inhibition against DNA-Dependent GTPase activity of two-subunit recombinant HSV-1 helicase-primase
[7] = target: T2, DNA helicase/primase complex protein (Herpes simplex virus (type 1 / strain 17)); experiment: as §3; conditions: Human alphaherpesvirus 1
[8] = target: T1, DNA helicase/primase complex protein; experiment: as §1; design: species or system Human alphaherpesvirus 1; method in brief: as §2

DNA replication helicase, sequence (P10189 whole entry, looked up): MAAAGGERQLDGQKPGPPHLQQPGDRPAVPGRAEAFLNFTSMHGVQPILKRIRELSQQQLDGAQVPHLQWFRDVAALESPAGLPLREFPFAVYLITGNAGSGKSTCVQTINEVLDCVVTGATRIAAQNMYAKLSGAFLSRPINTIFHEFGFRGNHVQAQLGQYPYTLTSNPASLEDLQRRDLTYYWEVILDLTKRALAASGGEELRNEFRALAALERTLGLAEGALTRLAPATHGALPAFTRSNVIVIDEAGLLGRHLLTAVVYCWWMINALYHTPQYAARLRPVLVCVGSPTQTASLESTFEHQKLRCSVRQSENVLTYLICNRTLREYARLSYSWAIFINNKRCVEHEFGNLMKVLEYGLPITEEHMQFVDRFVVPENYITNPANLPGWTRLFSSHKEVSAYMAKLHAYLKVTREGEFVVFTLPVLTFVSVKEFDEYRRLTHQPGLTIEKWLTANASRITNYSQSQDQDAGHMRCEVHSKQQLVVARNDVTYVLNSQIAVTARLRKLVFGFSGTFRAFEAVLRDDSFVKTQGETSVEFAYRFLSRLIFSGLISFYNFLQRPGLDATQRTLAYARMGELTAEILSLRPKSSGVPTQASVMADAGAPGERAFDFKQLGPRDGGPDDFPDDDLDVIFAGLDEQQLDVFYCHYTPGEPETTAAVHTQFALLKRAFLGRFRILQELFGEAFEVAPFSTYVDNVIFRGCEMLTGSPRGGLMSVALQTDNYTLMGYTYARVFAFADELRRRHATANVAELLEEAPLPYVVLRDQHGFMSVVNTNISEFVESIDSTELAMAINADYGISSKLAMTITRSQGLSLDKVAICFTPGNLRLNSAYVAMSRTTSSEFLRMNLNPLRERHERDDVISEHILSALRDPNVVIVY

`Oc1[nH]c(Nc2ccc(Cl)c(Cl)c2)nc2ncnc1-2` gave a pIC50 [1] of 4.23, an inhibition [2] of 98% and an inhibition [3] of 89%. The pIC50 [4] was 3.60, the pIC50 [5] was less than 3.70 and the pIC50 [6] was 3.06.
Molecule `Oc1[nH]c(Nc2ccc(F)c(Cl)c2)nc2ncnc1-2` has an inhibition [2] of 96%.
With `Nc1nc2c(ncn2COCCO)c(=O)[nH]1` [ACYCLOVIR] the pIC50 [4] was less than 3.70 and the pIC50 [5] was 5.72.
`Oc1[nH]c(Nc2ccc(Br)cc2)nc2ncnc1-2` showed an inhibition [2] of 40%.
In the case of `O=c1[nH]c(Nc2cc(Cl)cc(Cl)c2)nc2c1ncn2COCCO`, the pIC50 [4] was 4.63 and the pIC50 [5] was 4.84.
Work on `O=c1[nH]c(Nc2cc(Cl)cc(Cl)c2)nc2c1ncn2[C@H]1C[C@H](O)[C@@H](CO)O1` yielded a pIC50 [4] of 4.49 and a pIC50 [5] of 3.72.
`Nc1nc(Nc2cc(Cl)cc(Cl)c2)cc(=O)[nH]1` was tested, and the pIC50 [6] was 3.11.
Molecule `Nc1nc(Nc2cc(Cl)cc(Cl)c2)nc2c1ncn2COCCO` has a pIC50 [4] of 5.60 and a pIC50 [5] of 4.89.
Work on `O=c1[nH]c(Nc2cc(Cl)cc(Cl)c2)nc2nc[nH]c12` yielded a pIC50 [6] of 3.04.
For `CCc1cccc(Nc2nc(O)c3[nH]cnc3n2)c1`, the inhibition [2] was 42%.
`Nc1nc(Cl)cc(Nc2cc(Cl)cc(Cl)c2)n1` showed an inhibition [7] of 92%, a pIC50 [4] of 4.64 and a pIC50 [5] of 4.35.
Molecule `Nc1[nH]c(Nc2ccc(Cl)c(Cl)c2)nc2ncnc1-2` has an inhibition [7] of 94%, a pIC50 [4] of 4.82 and a pIC50 [5] of 4.12. It also gave a pIC50 [6] of 3.07.
Molecule `Nc1nc(O)cc(Nc2ccc(Cl)c(Cl)c2)n1` has an inhibition [7] of 44% and a pIC50 [6] of 3.07.
Molecule `Nc1nc(Nc2cc(Cl)cc(Cl)c2)nc2nc[nH]c12` has a pIC50 [6] of 3.04.
`Nc1nc(Nc2cc(Cl)cc(Cl)c2)nc2c1ncn2[C@H]1C[C@H](O)[C@@H](CO)O1` was tested, and the pIC50 [4] was 6.40 and the pIC50 [5] was 4.31.
`Oc1cc(Nc2ccc(Cl)c(Cl)c2)nc(O)n1` was tested, and the inhibition [7] was 30% and the pIC50 [6] was less than 2.70.
`Oc1[nH]c(Nc2cc(Cl)cc(Cl)c2)nc2ncnc1-2` gave an inhibition [2] of 70%, an inhibition [3] of 94% and a pIC50 [4] of less than 3.70. It also gave a pIC50 [5] of less than 3.70.
In the case of `Nc1nc(Cl)cc(Nc2ccc(Cl)c(Cl)c2)n1`, the pIC50 [8] was 5.06, the inhibition [7] was 98% and the pIC50 [4] was 4.60. The pIC50 [5] was 4.21.
Molecule `Oc1[nH]c(Nc2ccc(F)cc2)nc2ncnc1-2` has an inhibition [2] of 5%.
Work on `Oc1[nH]c(Nc2ccccc2)nc2ncnc1-2` yielded an inhibition [2] of 0%.
Work on `Oc1cc(Nc2cc(Cl)cc(Cl)c2)nc(O)n1` yielded an inhibition [7] of 46% and a pIC50 [6] of less than 2.70.
With `Oc1ccc(Nc2nc(O)c3[nH]cnc3n2)cc1` the inhibition [2] was 17%.
For `Nc1nc(O)cc(Nc2cc(Cl)cc(Cl)c2)n1`, the inhibition [7] was 34%.
For `OC[C@H]1O[C@@H](n2cnc3c(Cl)nc(Nc4cc(Cl)cc(Cl)c4)nc32)C[C@@H]1O`, the pIC50 [4] was 5.57 and the pIC50 [5] was 4.64.
`Oc1[nH]c(Nc2ccc3c(c2)CCC3)nc2ncnc1-2` was tested, and the inhibition [2] was 0%.
`Nc1nc(Nc2cc(Cl)cc(Cl)c2)nc2c1ncn2COC(CO)CO` gave a pIC50 [4] of 5.26 and a pIC50 [5] of 4.21.
`Oc1[nH]c(Nc2cccc(Cl)c2)nc2ncnc1-2` was tested, and the inhibition [2] was 60%.
Molecule `O=c1[nH]c(Nc2cccc(C(F)(F)F)c2)nc2[nH]cnc12` has an inhibition [2] of 13%.
In the case of `OCCOCn1cnc2c(Cl)nc(Nc3cc(Cl)cc(Cl)c3)nc21`, the pIC50 [4] was 5.13 and the pIC50 [5] was 5.30.
Work on `Oc1[nH]c(Nc2ccc(F)c(F)c2)nc2ncnc1-2` yielded an inhibition [2] of 73%.
With `Cc1ccc(Nc2nc(O)c3[nH]cnc3n2)cc1` the inhibition [2] was 0%.
With `Nc1[nH]c(Nc2cc(Cl)cc(Cl)c2)nc2ncnc1-2` the inhibition [7] was 93%, the pIC50 [4] was 4.68 and the pIC50 [5] was 4.16.
In the case of `O=c1[nH]c(Nc2cc(Cl)cc(Cl)c2)nc2c1ncn2COC(CO)CO`, the pIC50 [4] was 4.64 and the pIC50 [5] was 4.04.
